Glyco luc inh = N-linked glycosylation inhibition; AID 588692; D54 ERlucT glycosylation luciferase reporter, 24 h; percent of 100 nM tunicamycin response; reporter increase, % at 12.5 µM; actives 0.23% (n = 360,000);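 active = mean luciferase reporter signal, scaled so untreated is 0 and the glycosylation-blocking control 100, at or above a set limit in every replicate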;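 note: luciferase carries N-glycosylation sites so blocking glycosylation raises the light; 0% = median of neutral control wells and 100% = median of 100 nM tunicamycin wells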
PAX8 reporter = lowers PAX8-driven luciferase in RMG-I cells | RMG-I TPO-luciferase reporter, SteadyGlo, 24 h | inhibition, % at 12.6 µM | actives 1.2% (n = 360,000) | AID 652154;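 active = mean replicate inhibition at least 60% with every replicate also reaching 60%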;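 note: luciferase light reporting Pax8 driven TPO promoter activity; plate controls were median of neutral control wells for no effect and mitoxantrone controls for full effect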
FN deposit inh = fibronectin deposition inhibition | inhibition, % at 12.6 µM | AID 743247 | actives 0.086% (n = 350,000) | AH1F fibroblasts, Alexa488-fibronectin deposition fluorescence, overnight;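 active = mean inhibition across replicates of 30% or more, regardless of how many single replicates reach that level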;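 note: positive control wells lacked labelled fibronectin entirely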
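Assay system: AH1F fibroblasts / Quantity: 10000 cells per well / Medium: DMEM plus 2% serum, read in PBS / Reagent: labelled fibronectin 24 nM / Dosing: single dose, pinned / Times: 1 h cell attachment, overnight exposure to compound and label / Signal: fluorescence, ex 485 nm, em 525 nm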
EWS-Fli block = EWS/Fli transcriptional activity inhibition | actives 0.67% (n = 350,000) | inhibition, % at 12.6 µM | A673 NR0B1-luciferase reporter, viability-normalised;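 active = mean inhibition of at least 50% after viability correction, with every replicate also passing that limit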;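 note: firefly luciferase signal divided by Alamar Blue viability fluorescence both relative to DMSO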
HIV Env fusion = inhibitors of HIV Env-mediated cell fusion. HeLa-JRFL Env/CEM21 cell fusion, luciferase. inhibition, % at 12.3 µM. actives 1.1% (n = 360,000);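 active = mean replicate inhibition score of at least 50 and every replicate individually at or above 50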;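 note: 0% = plate neutral controls and 100% = maraviroc near 300 nM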
MLL AF4-AF9 inh = blocks AF4 peptide binding to human AF9. P42568. AlphaScreen, biotin-AF4 peptide binding to FLAG-AF9. inhibition, % at 10 µM. actives 0.47% (n = 350,000). AID 651704;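 active = every replicate reaching a set inhibition limit, whatever the replicate mean, cut at about 25% in these data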;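 note: 0% = plate neutral control median and 100% = total signal loss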
* marks the source's active call; other numbers are inactive results; [ ] = remark or other dose. Hits are enriched below; roughly 2.5% of the tested compounds scored in any of these assays.

For CCOc1ccc2[nH]c(=O)c(CN(CCN3CCCC3)C(=S)Nc3ccccc3OCC)cc2c1 the results were Glyco luc inh -5.6, PAX8 reporter 4.5, FN deposit inh 2.3, EWS-Fli block 55.3*, HIV Env fusion -0.7 and MLL AF4-AF9 inh 6.6.
Screening COC(=O)c1cc(C(=O)N2CCN(c3cccc(Cl)c3)CC2)cc([N+](=O)[O-])c1 returned Glyco luc inh 18.1, PAX8 reporter 56.7, FN deposit inh -7.8, EWS-Fli block 50.9*, HIV Env fusion -302.8 and MLL AF4-AF9 inh 11.2.
For C[C@@H]1CN([C@H](C)CO)C(=O)Cc2cc(NC(=O)Nc3ccc(C(F)(F)F)cc3)ccc2O[C@@H]1CN(C)S(=O)(=O)c1ccc(F)cc1 the results were PAX8 reporter 6.6, EWS-Fli block 1.3 and HIV Env fusion 13.5[16.7 µM].
For COc1ccc2nc3cccc(OC)c3nc2c1 the results were Glyco luc inh 10.5, PAX8 reporter -141.3, EWS-Fli block -79.7, HIV Env fusion -44.4 and MLL AF4-AF9 inh 2.4.
For COc1ccccc1NC(=O)C(C)NC(c1ccccc1)c1ccccc1 (stereo not drawn) the results were Glyco luc inh -1.1, PAX8 reporter -45.3, FN deposit inh 2.6, HIV Env fusion 59.0* and MLL AF4-AF9 inh -1.7.
`CN(C)CC1CCC/C(=C\c2ccc(OC(=O)/C=C/c3ccccc3)cc2)C1=O` (stereo not drawn) gave Glyco luc inh 5.0, FN deposit inh -8.2, EWS-Fli block -5.4, HIV Env fusion -27.1 and MLL AF4-AF9 inh 1.1.
CCOC(=O)c1cnc2ccc(C(=O)OC)cc2c1Nc1ccc(C(=O)O)cc1 was read as Glyco luc inh 6.0, PAX8 reporter 103.8*, FN deposit inh 4.6, EWS-Fli block 8.5, HIV Env fusion -20.1 and MLL AF4-AF9 inh 2.1.
COc1ccc(NC(=O)Nc2ccc3c(c2)C(=O)N([C@@H](C)CO)C[C@@H](C)[C@H](CN(C)C)O3)cc1 was read as PAX8 reporter -0.5, EWS-Fli block 3.2 and MLL AF4-AF9 inh 0.2.
Screening CC(C)NC(=S)N/N=C/c1sc(N2CCCCC2)nc1-c1cccs1 returned Glyco luc inh -10.2, PAX8 reporter -20.8, FN deposit inh 1.3, EWS-Fli block -23.0, HIV Env fusion -28.7 and MLL AF4-AF9 inh -1.4.
`COc1ccc(NC(=O)N(C)C[C@H]2OCCCC[C@@H](C)Oc3ccc(NC(=O)CCCN(C)C)cc3C(=O)N([C@@H](C)CO)C[C@H]2C)cc1` gave PAX8 reporter -8.0, EWS-Fli block -7.8, HIV Env fusion -7.6[16.7 µM] and MLL AF4-AF9 inh 2.6.
`CCC(=O)N1[C@@H]2c3ccc(-c4ccncc4)c(=O)n3C[C@H]1[C@H](CO)[C@H]2C(=O)N1CCc2ccccc2C1` gave PAX8 reporter 4.0, EWS-Fli block 3.5 and MLL AF4-AF9 inh -2.5.
For CCC(=O)N1CC2(C1)[C@H](c1ccc(-c3ccc(C)cc3)cc1)[C@@H](CO)N2S(=O)(=O)CC the results were PAX8 reporter 7.4, EWS-Fli block 6.5 and MLL AF4-AF9 inh 2.4.
For COc1ccc([C@H]2CC(=O)C=C(/C=C/c3ccccc3)C2)cc1OC the results were Glyco luc inh 6.0, PAX8 reporter -19.4, FN deposit inh 4.3, EWS-Fli block -1.0, HIV Env fusion -0.7 and MLL AF4-AF9 inh 29.5*.
`CO[C@H]1CN(C)C(=O)c2ccc(NC(=O)C3CCOCC3)cc2OC[C@H](C)N(C(=O)c2ccccc2)C[C@H]1C` gave PAX8 reporter -11.7, EWS-Fli block 2.9, HIV Env fusion 3.7[16.7 µM] and MLL AF4-AF9 inh -0.2.
For Cc1ccc(C(=O)N/C(=C\c2ccc(-c3cccc([N+](=O)[O-])c3)o2)C(=O)NCCCN(C)C)cc1 the results were Glyco luc inh -6.8, PAX8 reporter -5.4, FN deposit inh -1.6, EWS-Fli block 4.9, HIV Env fusion -10.2 and MLL AF4-AF9 inh 13.4.
`C[C@H](CO)N1C[C@H](C)[C@H](CN(C)Cc2ccc(Oc3ccccc3)cc2)Oc2ccc(N(C)C)cc2CC1=O` gave PAX8 reporter 16.2, EWS-Fli block 1.8, HIV Env fusion 12.1[16.7 µM] and MLL AF4-AF9 inh 26.8*.
